From ChEMBL document CHEMBL1132791, “1-Oxacephem-based human chymase inhibitors: discovery of stable inhibitors in human plasma” (Bioorg Med Chem Lett, 2000) come the findings set out here.

Series [1] can be described thus: The percent remaining in human plasma after 30 min was determined. In kind it is ADME, cell-free. Conditions: read-out: Stability. The method in brief: (§1)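 Compound, dissolved in DMSO, was spiked into human plasma and incubated at 37 °C. Stability was read as the percentage of intact compound left after 30 min. Half-life in human plasma was taken from this same incubation.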

A further series deals with Chymotrypsinogen A (Bos taurus, UniProt P00766). The series is described as follows: Inhibitory concentration was measured against alpha-chymotrypsin.
Series [2] is described as follows: The compound was evaluated for its half-life period. The format is ADME. In short, it runs like this:
as §1

The target of the next series is Serine protease 1 (Homo sapiens, UniProt P07477). The series is described as follows: Inhibitory concentration was measured against trypsin.
The next series addresses Prothrombin (Homo sapiens, UniProt P00734). The series can be described thus: Inhibitory concentration was measured against thrombin.
The target in another series is T1, Neutrophil elastase (Homo sapiens, UniProt P08246).
T1 sequence (P08246 whole entry): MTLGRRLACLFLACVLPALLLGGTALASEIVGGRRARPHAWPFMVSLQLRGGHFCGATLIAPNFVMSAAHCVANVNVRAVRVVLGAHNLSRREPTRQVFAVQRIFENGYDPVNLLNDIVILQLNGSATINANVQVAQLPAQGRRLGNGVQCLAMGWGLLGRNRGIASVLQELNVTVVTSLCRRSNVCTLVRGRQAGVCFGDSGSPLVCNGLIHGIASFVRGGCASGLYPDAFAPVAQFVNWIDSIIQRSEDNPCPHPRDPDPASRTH
The series can be described thus: Inhibitory concentration was measured against elastase.

For another series, the target named is T2, Chymase (Homo sapiens, UniProt P23946).
T2 sequence (P23946 whole entry): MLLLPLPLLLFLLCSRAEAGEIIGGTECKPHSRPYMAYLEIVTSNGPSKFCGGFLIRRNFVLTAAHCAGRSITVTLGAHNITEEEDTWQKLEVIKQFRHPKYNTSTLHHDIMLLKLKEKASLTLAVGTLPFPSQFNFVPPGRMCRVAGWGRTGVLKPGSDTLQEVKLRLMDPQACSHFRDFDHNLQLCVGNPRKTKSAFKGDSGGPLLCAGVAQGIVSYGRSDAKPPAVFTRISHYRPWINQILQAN
The series is described as follows: Inhibition of human Serine protease chymase.

Another series concerns the target Plasminogen (Rattus norvegicus, UniProt Q01177). The series is described as follows: Inhibitory concentration was measured against plasmin.

A value given as a limit tells only on which side of the number the result lay.

Chain of Serine protease 1 (P07477 whole entry): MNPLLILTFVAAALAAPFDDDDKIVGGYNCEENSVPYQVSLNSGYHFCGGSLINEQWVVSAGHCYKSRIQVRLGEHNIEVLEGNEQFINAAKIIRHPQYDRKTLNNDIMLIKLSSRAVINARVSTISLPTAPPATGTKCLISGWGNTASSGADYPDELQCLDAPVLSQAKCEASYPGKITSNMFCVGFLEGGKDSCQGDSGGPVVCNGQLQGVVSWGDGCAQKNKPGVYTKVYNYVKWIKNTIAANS
Chain of Plasminogen (Q01177 97-581 limits assumed): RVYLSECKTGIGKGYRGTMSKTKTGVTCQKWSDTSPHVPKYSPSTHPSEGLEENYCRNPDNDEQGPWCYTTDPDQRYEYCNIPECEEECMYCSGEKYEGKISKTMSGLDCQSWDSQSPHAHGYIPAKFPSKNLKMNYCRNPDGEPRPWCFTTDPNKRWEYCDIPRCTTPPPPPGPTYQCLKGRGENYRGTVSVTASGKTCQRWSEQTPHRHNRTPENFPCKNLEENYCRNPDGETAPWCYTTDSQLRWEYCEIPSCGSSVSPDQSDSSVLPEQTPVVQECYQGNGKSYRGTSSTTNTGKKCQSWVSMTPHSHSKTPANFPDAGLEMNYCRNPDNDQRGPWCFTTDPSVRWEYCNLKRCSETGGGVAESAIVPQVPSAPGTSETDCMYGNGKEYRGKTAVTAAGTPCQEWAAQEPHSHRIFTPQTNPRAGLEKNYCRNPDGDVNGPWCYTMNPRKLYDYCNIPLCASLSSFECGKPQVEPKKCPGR
Chain of Plasminogen (Q01177 582-812 limits assumed): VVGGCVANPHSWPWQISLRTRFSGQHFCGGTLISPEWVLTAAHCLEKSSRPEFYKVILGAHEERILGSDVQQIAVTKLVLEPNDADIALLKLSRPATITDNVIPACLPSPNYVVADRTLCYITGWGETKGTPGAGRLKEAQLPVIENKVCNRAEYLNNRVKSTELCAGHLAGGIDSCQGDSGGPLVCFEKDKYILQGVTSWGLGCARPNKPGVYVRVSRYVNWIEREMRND

For `COc1ccccc1C(=O)N[C@]1(OC)C(=O)N2C(C(=O)OC(c3ccccc3)c3ccccc3)=C(CSc3nnnn3C)CO[C@@H]21`, in series [1], the remaining at 0.5 h was determined as 73%.
What is called IC50 is the midpoint of a concentration-inhibition curve. Low readings indicate inhibition by little substance, high ones a need for much substance. One may read the half-life as the time in which the quantity being followed falls by half. Low values mean rapid decline, high ones slow decline. As for `CCOc1ccccc1C(=O)N[C@]1(OC)C(=O)N2C(C(=O)OCc3ccc(C(=O)O)cc3)=C(CSc3nnnn3C)CO[C@@H]21`, the half-maximal inhibitory concentration (IC50) against Chymotrypsinogen A was 0.16 µM; on Serine protease 1, 2.1 µM; at Prothrombin it was 3.6 µM; on Neutrophil elastase, 9.5 µM; against Chymase, 0.027 µM; at Plasminogen it was > 10 µM. The half-life in series [2] is 1.5 h. In series [1], the remaining at 0.5 h stood at 87%.
As to `CO[C@@]1(NC(=O)Cc2ccc(O)cc2)C(=O)N2C(C(=O)OCc3cccc(C)c3)=C(C)CO[C@@H]21`, the remaining at 0.5 h in series [1] is 59%. Further, on Chymase, the IC50 is > 10 µM.
For the molecule `CCCOc1ccccc1C(=O)N[C@]1(OC)C(=O)N2C(C(=O)OCc3ccc(C(=O)O)cc3)=C(CSc3nnnn3C)CO[C@@H]21`, the remaining at 0.5 h in series [1] was 26%.
`CCC(C)Oc1ccccc1C(=O)N[C@]1(OC)C(=O)N2C(C(=O)OCc3ccc(C(=O)O)cc3)=C(CSc3nnnn3C)CO[C@@H]21` (stereo partly drawn): the remaining at 0.5 h in series [1] is 39%.
For the molecule `CO[C@@]1(NC(=O)Cc2ccc(O)cc2)C(=O)N2C(C(=O)OCc3cccc(C)c3)=C(CSc3nnc(C)s3)CO[C@@H]21`, the remaining at 0.5 h in series [1] amounted to 13%.
Still for that read-out and setting: in the case of `CO[C@@]1(NC(=O)Cc2ccc(O)cc2)C(=O)N2C(C(=O)OCc3cccc(C)c3)=C(CSc3nnnn3C)CO[C@@H]21` it was 10%.
On the same count and under the same terms, in the case of `CO[C@@]1(NC(=O)c2ccccc2Oc2ccccc2)C(=O)N2C(C(=O)OCc3ccc(C(=O)O)cc3)=C(CSc3nnnn3C)CO[C@@H]21` it was 63%; in that of `CO[C@@]1(NC(=O)Cc2ccc(O)cc2)C(=O)N2C(C(=O)OC(c3ccccc3)c3ccccc3)=C(CSc3nnnn3C)CO[C@@H]21`, 40%.
Regarding `COc1ccccc1C(=O)N[C@]1(OC)C(=O)N2C(C(=O)OCc3cccc(C)c3)=C(CSc3nnnn3CC(=O)O)CO[C@@H]21`, in series [2], the half-life is < 0.167 h. For the same molecule, in series [1], the remaining at 0.5 h was determined as 11%.
Turning to `CO[C@@]1(NC(=O)c2ccccc2OC(C)C)C(=O)N2C(C(=O)OCc3ccc(C(=O)O)cc3)=C(CSc3nnnn3C)CO[C@@H]21`, the remaining at 0.5 h in series [1] is 42%.
On to `CO[C@@]1(NC(=O)Cc2ccc(O)cc2)C(=O)N2C(C(=O)OCc3cccc(C)c3)=C(CSc3nnnn3CC(=O)O)CO[C@@H]21`, for which the remaining at 0.5 h in series [1] came to 5%.
Regarding `COc1ccccc1C(=O)N[C@]1(OC)C(=O)N2C(C(=O)OCc3ccc(C(=O)O)cc3)=C(CSc3nnnn3C)CO[C@@H]21`, the remaining at 0.5 h in series [1] worked out at 26%.
Same read-out and setting: the same measure for `CO[C@@]1(NC(=O)Cc2ccc(N(C)C)cc2)C(=O)N2C(C(=O)OC(c3ccccc3)c3ccccc3)=C(CSc3nnnn3C)CO[C@@H]21`: 53%.
